Type in all cases: functional
Conditions in all cases: read-out: ED50 (the source's name)

In assay [1] the test system is MCF7. The assay is described as follows: Cytotoxicity against human MCF7 cells expressing ER. In a few lines: (§1)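 SRB growth-inhibition assay. Cells grown in RPMI-1640 with 25 mM HEPES, 0.25% sodium bicarbonate, 10% FBS and 100 µg/mL kanamycin. Freshly trypsinized cells seeded at 1500-7500 per well, with compound added from DMSO-diluted stock. After 3 days, attached cells fixed with cold 50% TCA, stained with 0.4% SRB, dye solubilized, A562 read. ED50 = concentration reducing growth 50%, mean of ≥3 independent determinations.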

Assay [2] concerns MDA-MB-231. Description: Cytotoxicity against human MDA-MB-231 cells lacking ER. The procedure, abridged: as §1
Assay [3] deals with SK-BR-3. Description: Cytotoxicity against human SK-BR-3 cells expressing HER2 and lacking ER. In a few lines: as §1
For assay [4], the system named is A-431. Description: Cytotoxicity against human A431 cells. The procedure, abridged: as §1
Assay [5] deals with SW-620. Description: Cytotoxicity against human SW620 cells. In a few lines:
as §1

Assay [6] concerns KB. Description: Cytotoxicity against human KB cells. In a few lines:
as §1

Assay [7] deals with ZR-75-1. The assay is described as follows: Cytotoxicity against human ZR-75-1 cells expressing ER. In a few lines:
as §1

Assay [8] relates to Hs-578T. Description: Cytotoxicity against human HS 587-T cells lacking ER. The procedure, abridged: as §1

Molecules are shown by their SMILES. ≈ marks a conversion by molar mass, not a printed value.

As to `CCc1cccc2c1ccc1c3occc3c(=O)oc21`, the EC50 in assay [1] and in assay [2] was greater than 10 µg/mL throughout.

Consider `O=c1oc2c3ccccc3ccc2c2occc12`, for which the EC50 in assay [1] was greater than 20 µg/mL; in assay [2] it was 10.5 µg/mL (≈ 44.4 µM).

Turning to `Cc1cccc2c1ccc1c3occc3c(=O)oc21`, the EC50 in assay [3] was 8.5 µg/mL (≈ 34 µM); in assay [4], 8.3 µg/mL (≈ 33.2 µM); in assay [5], greater than 10 µg/mL; in assay [6], greater than 10 µg/mL; in assay [1], 5.5 µg/mL (≈ 22 µM); in assay [7], greater than 10 µg/mL.

For `CCc1cccc2c1ccc1c3occ(C)c3c(=O)oc21`, the EC50 in assay [8] was 10 µg/mL (≈ 35.9 µM); in assay [3], 0.1 µg/mL (≈ 0.359 µM); in assay [4], greater than 10 µg/mL; in assay [5], greater than 10 µg/mL; in assay [6], greater than 10 µg/mL; in assay [1], 0.45 µg/mL (≈ 1.62 µM). In addition, the EC50 was found to be 0.18 µg/mL (≈ 0.647 µM) in assay [7] and 13.5 µg/mL (≈ 48.5 µM) in assay [2].

For `Cc1cccc2c1ccc1c3occ(C)c3c(=O)oc21`, the EC50 was 16 µg/mL (≈ 60.5 µM) in assay [8]; 0.18 µg/mL (≈ 0.681 µM) in assay [3]; greater than 10 µg/mL in assay [4]; greater than 10 µg/mL in assay [5]; greater than 10 µg/mL in assay [6]; 0.6 µg/mL (≈ 2.27 µM) in assay [1]. Besides, the EC50 in assay [7] turned out to be 0.25 µg/mL (≈ 0.946 µM); in assay [2], 10 µg/mL (≈ 37.8 µM).

`COc1cc2c3occ(C)c3c(=O)oc2c2ccccc12`: the EC50 was 8.6 µg/mL (≈ 30.7 µM) in assay [3]; 9.5 µg/mL (≈ 33.9 µM) in assay [4]; 9 µg/mL (≈ 32.1 µM) in assay [5]; greater than 10 µg/mL in assay [6]; 5 µg/mL (≈ 17.8 µM) in assay [1]; greater than 10 µg/mL in assay [7].

On to `Cc1coc2c1c(=O)oc1c3ccccc3ccc21`, for which the EC50 in assay [8] worked out at 7.5 µg/mL (≈ 30 µM); in assay [1] it was 4 µg/mL (≈ 16 µM); in assay [7], 4 µg/mL (≈ 16 µM); in assay [2], 10.3 µg/mL (≈ 41.2 µM).

In the case of `Cc1coc2c1c(=O)oc1c3ccccc3c(Cl)cc21`, the EC50 in assay [3] was 4.5 µg/mL (≈ 15.8 µM); in assay [4] it was 8 µg/mL (≈ 28.1 µM); in assay [5] it was greater than 10 µg/mL; in assay [6], greater than 10 µg/mL; in assay [1], 5 µg/mL (≈ 17.6 µM); in assay [7], 8.6 µg/mL (≈ 30.2 µM).

Take `O=c1oc2c3ccccc3c(Cl)cc2c2occc12`: the EC50 in assay [3] was greater than 10 µg/mL; in assay [4] it was greater than 10 µg/mL; in assay [5], greater than 10 µg/mL; in assay [6] it was greater than 10 µg/mL; in assay [1], 7 µg/mL (≈ 25.9 µM); in assay [7], greater than 10 µg/mL.

On to `COc1cc2c3occc3c(=O)oc2c2ccccc12`, for which the EC50 in assay [3] came to 4 µg/mL (≈ 15 µM); in assay [4] it was 9.5 µg/mL (≈ 35.7 µM); in assay [5] it was 4 µg/mL (≈ 15 µM); in assay [6], 9.5 µg/mL (≈ 35.7 µM); in assay [1], 3.4 µg/mL (≈ 12.8 µM); in assay [7], 8.5 µg/mL (≈ 31.9 µM).

On to `O=c1oc2c(ccc3ccccc32)c2c1C(O)CO2` (stereo not drawn), for which, in assay [1], the EC50 turned out to be 12.5 µg/mL (≈ 49.2 µM).

Regarding `CC/C(=C(\c1ccccc1)c1ccc(OCCN(C)C)cc1)c1ccccc1` [TAMOXIFEN], the EC50 in assay [8] worked out at 7 µg/mL (≈ 18.8 µM); in assay [3], 5 µg/mL (≈ 13.5 µM); in assay [4], 7 µg/mL (≈ 18.8 µM); in assay [5], 4 µg/mL (≈ 10.8 µM); in assay [6], 9 µg/mL (≈ 24.2 µM); in assay [1] it was 5 µg/mL (≈ 13.5 µM). Also, the EC50 was found to be 3.6 µg/mL (≈ 9.69 µM) in assay [7] and 8.5 µg/mL (≈ 22.9 µM) in assay [2].

The values are drawn from ChEMBL document CHEMBL1146885, “Antitumor agents. 254. Synthesis and biological evaluation of novel neo-tanshinlactone analogues as potent anti-breast cancer agents” (2006).
